The EC50 is the midpoint of the concentration-response curve. In general, CC50 refers to the concentration at which the toxic effect on the cells reaches its halfway point.

Values after ≈ are worked out from the molar mass of the structure shown.

Data set [1] has as its system Influenza B virus. Nature of the data set: Antiviral activity against Influenza B virus infected in MDCK cells assessed as inhibition of virus induced cytopathicity by visual scoring of CPE. The format is functional, organism-based. (Damage to the host cells serves as the signal in cytopathic effect assays.)
Data set [2] deals with Influenza A virus. The data set can be described thus: Antiviral activity against Influenza A H3N2 virus subtype infected in MDCK cells assessed as inhibition of virus induced cytopathicity after 2 to 4 days by MTS assay. The format is functional, organism-based.
Data set [3] in a line: Cytotoxicity against MDCK cells assessed as altered cell morphology. As to conditions: dog. It is filed as cell-based, Canis lupus familiaris. The gist of the method:
(§1)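 Uninfected cell cultures run alongside the antiviral assays, exposed to serial compound dilutions and incubated at 37 °C for 2–4 days. Toxicity was scored microscopically and reported as the minimum cytotoxic concentration (MCC), the lowest concentration causing a detectable change in normal cell morphology.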

The test system of data set [4] is Influenza A virus. Nature of the data set: Antiviral activity against Influenza A H1N1 virus subtype infected in MDCK cells assessed as inhibition of virus induced cytopathicity by visual scoring of CPE. It is filed as functional, organism-based.
Data set [5] is described as follows: Cytotoxicity against MDCK cells assessed as cell viability by MTS assay. It is filed as cell-based, Canis lupus familiaris. As to conditions: dog, MDCK cells. The gist of the method:
(§2)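 Uninfected cultures were run in parallel with the antiviral assays. Viability was read by colorimetric formazan MTS assay.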
(Formazan colour is commonly taken as a measure of viable cells.)

Data set [6] relates to Influenza B virus. The data set can be described thus: Antiviral activity against Influenza B virus infected in MDCK cells assessed as inhibition of virus induced cytopathicity after 2 to 4 days by MTS assay. The format is functional, organism-based.
Data set [7] deals with Influenza A virus. The data set can be described thus: Antiviral activity against Influenza A H1N1 virus subtype infected in MDCK cells assessed as inhibition of virus induced cytopathicity after 2 to 4 days by MTS assay. The format is functional, organism-based.
Data set [8] concerns Coxsackievirus B4. The data set can be described thus: Antiviral activity against coxsackievirus B4 infected in human HeLa cells assessed as inhibition of virus induced cytopathicity by visual scoring of CPE. It is filed as functional, organism-based. To be noted: Enterovirus B.
For data set [9], the system named is Respiratory syncytial virus. Nature of the data set: Antiviral activity against Respiratory syncytial virus infected in human HeLa cells assessed as inhibition of virus induced cytopathicity by visual scoring of CPE. The format is functional, organism-based.
The test system of the next data set is Human alphaherpesvirus 2. Nature of the data set: Antiviral activity against Herpes simplex virus 2 G infected in HEL cells assessed as inhibition of virus induced cytopathicity after 2 to 4 days by MTS assay. The format is functional, organism-based. To be noted: Human alphaherpesvirus 2, strain G.
Data set [10] is described as follows: Cytotoxicity against african green monkey Vero cells assessed as altered cell morphology. It is filed as cell-based. To be noted: chlorocebus sabaeus. The gist of the method:
as §1

For another data set, the system named is Vaccinia virus. The data set can be described thus: Antiviral activity against Vaccinia virus infected in HEL cells assessed as inhibition of virus induced cytopathicity after 2 to 4 days by MTS assay. It is filed as functional, organism-based. To be noted: Orthopoxvirus vaccinia.
The subject of data set [11] is Human alphaherpesvirus 1. The data set can be described thus: Antiviral activity against thymidine kinase deficient acyclovir-resistant Herpes simplex virus 1 KOS infected in HEL cells assessed as inhibition of virus induced cytopathicity after 2 to 4 days by MTS assay. The format is functional, organism-based. As to conditions: Human alphaherpesvirus 1, KOS.
Data set [12] relates to Vesicular stomatitis virus. Nature of the data set: Antiviral activity against Vesicular stomatitis virus infected in HEL cells assessed as inhibition of virus induced cytopathicity after 2 to 4 days by MTS assay. The format is functional, organism-based.
The subject of another data set is Human respirovirus 3. Nature of the data set: Antiviral activity against parainfluenza-3 virus infected in african green monkey Vero cells assessed as inhibition of virus induced cytopathicity after 2 to 4 days by MTS assay. It is filed as functional, organism-based. To be noted: Human respirovirus 3, Vero.
Data set [13] relates to Human alphaherpesvirus 1. Nature of the data set: Antiviral activity against Herpes simplex virus 1 KOS infected in HEL cells assessed as inhibition of virus induced cytopathicity after 2 to 4 days by MTS assay. It is filed as functional, organism-based. To be noted: Human alphaherpesvirus 1, KOS.
The test system of data set [14] is Coxsackievirus B4. The data set can be described thus: Antiviral activity against Coxsackie virus B4 infected in african green monkey Vero cells assessed as inhibition of virus induced cytopathicity after 2 to 4 days by MTS assay. It is filed as functional, organism-based. As to conditions: Enterovirus B.
For data set [15], the system named is Respiratory syncytial virus. Nature of the data set: Antiviral activity against Respiratory syncytial virus infected in human HeLa cells assessed as inhibition of virus induced cytopathicity after 2 to 4 days by MTS assay. The format is functional, organism-based.
A short description of data set [16]: Cytotoxicity against human HeLa cells assessed as cell viability by MTS assay. It is filed as cell-based. As to conditions: HeLa cells. The method in brief: as §2
Another data set has as its system Punta Toro virus. Nature of the data set: Antiviral activity against Punta Toro virus infected in african green monkey Vero cells assessed as inhibition of virus induced cytopathicity after 2 to 4 days by MTS assay. It is filed as functional, organism-based.
The nature of data set [17]: Cytotoxicity against human HEL cells assessed as altered cell morphology. It is filed as cell-based. The method in brief:
as §1

Data set [18] in a line: Cytotoxicity against human HeLa cells assessed as altered cell morphology. It is filed as cell-based. The method in brief:
as §1

Data set [19] relates to Vesicular stomatitis virus. The data set can be described thus: Antiviral activity against Vesicular stomatitis virus infected in human HeLa cells assessed as inhibition of virus induced cytopathicity by visual scoring of CPE. It is filed as functional, organism-based.
Data set [20] concerns Mammalian orthoreovirus 1. Nature of the data set: Antiviral activity against Reovirus 1 virus infected in african green monkey Vero cells assessed as inhibition of virus induced cytopathicity after 2 to 4 days by MTS assay. The format is functional, organism-based. As to conditions: Mammalian orthoreovirus 1, Vero.
Data set [21] concerns Coxsackievirus B4. The data set can be described thus: Antiviral activity against coxsackievirus B4 infected in human HeLa cells assessed as inhibition of virus induced cytopathicity after 2 to 4 days by MTS assay. It is filed as functional, organism-based. To be noted: Enterovirus B.
Data set [22] has as its system Influenza A virus. Nature of the data set: Antiviral activity against Influenza A H3N2 virus subtype infected in MDCK cells assessed as inhibition of virus induced cytopathicity by visual scoring of CPE. It is filed as functional, organism-based.

As for `NC12CC3CC(CC(C3)C1)C2` [AMANTADINE], the EC50 in the data set on Influenza B virus [1] is greater than 200 µg/mL; in the data set on Influenza A virus [2] it was 0.2 µg/mL (≈ 1.32 µM); with Influenza A virus [4], 18 µg/mL (≈ 119 µM); with Influenza B virus [6] it was greater than 200 µg/mL; in the data set with Influenza A virus [7], 44 µg/mL (≈ 291 µM). Besides, in data set [3], the MCC is greater than 200 µg/mL. For the same compound, the CC50 in data set [5] was greater than 200 µg/mL.
For `NC(=O)c1ncn([C@@H]2O[C@H](CO)[C@@H](O)[C@H]2O)n1` [RIBAVIRIN], the EC50 in the data set on Coxsackievirus B4 [8] was 50 µg/mL (≈ 205 µM); in data set [9], 6 µg/mL (≈ 24.6 µM); in the data set on Human alphaherpesvirus 2, 2 µg/mL (≈ 8.19 µM); with Vaccinia virus it was 10 µg/mL (≈ 40.9 µM); with Human alphaherpesvirus 1 [11] it was 2 µg/mL (≈ 8.19 µM); in data set [12] it was greater than 250 µg/mL. The EC50 with Human respirovirus 3 worked out at 95 µg/mL (≈ 389 µM); with Human alphaherpesvirus 1 [13] it was 1 µg/mL (≈ 4.09 µM); in the data set with Influenza B virus [1], 7 µg/mL (≈ 28.7 µM); with Influenza A virus [2] it was 8.4 µg/mL (≈ 34.4 µM); with Coxsackievirus B4 [14] it was 250 µg/mL (≈ 1020 µM); in data set [15] it was 2.8 µg/mL (≈ 11.5 µM). Moreover, the EC50 in the data set with Punta Toro virus turned out to be 112 µg/mL (≈ 459 µM); in data set [19], 10 µg/mL (≈ 40.9 µM); in data set [20], 112 µg/mL (≈ 459 µM); in the data set on Influenza A virus [4], 9 µg/mL (≈ 36.9 µM); with Coxsackievirus B4 [21], 14 µg/mL (≈ 57.3 µM); in the data set with Influenza B virus [6], 4.3 µg/mL (≈ 17.6 µM). Also, in the data set with Influenza A virus [7], the EC50 is 12 µg/mL (≈ 49.1 µM). In addition, the MCC is greater than 250 µg/mL in data set [10], greater than 250 µg/mL in [17], greater than 250 µg/mL in data set [18] and greater than 100 µg/mL in data set [3]. For the same compound, in data set [16], the CC50 was greater than 250 µg/mL.
Take `CC(N)C12CC3CC(CC(C3)C1)C2` (centres undefined) [RIMANTADINE]: the EC50 is greater than 200 µg/mL in the data set on Influenza B virus [1]; 0.02 µg/mL (≈ 0.112 µM) in the data set on Influenza A virus [2]; 4 µg/mL (≈ 22.3 µM) with Influenza A virus [4]; 0.03 µg/mL (≈ 0.167 µM) in the data set with Influenza A virus [22]; greater than 200 µg/mL in the data set with Influenza B virus [6]; 12 µg/mL (≈ 66.9 µM) in the data set with Influenza A virus [7]. Besides, in data set [3], the MCC was greater than 200 µg/mL. Further, in data set [5], the cytotoxic concentration (CC50) is greater than 200 µg/mL.

The values above are taken from ChEMBL document CHEMBL1629526, “4-[1-(Substituted aryl/alkyl carbonyl)-benzoimidazol-2-yl]-benzenesulfonic acids: synthesis, antimicrobial activity, QSAR studies, and antiviral evaluation” (Eur J Med Chem, 2010).
